Data set [1] in a line: folding enthalpy; higher = less favourable; fluorescence melt of hairpins on a sequencing array, two-state fit. The following applies: sodium 0.088 M. The method in brief: (§1)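 Bootstrapped two-state fits yielded melting temperature and folding enthalpy for library hairpins. Cy3 fluorescence, with annealed Cy3 and quencher oligos, was imaged on a sequenced MiSeq flow cell in 50 mM Na-HEPES pH 8.0, 25 mM NaCl in 2.5 °C steps up to 60 °C, and normalised to pre-quench Cy3 and to control constructs. Four replicates were combined by inverse variance, and fitted temperatures were raised by 9.35 °C to match UV melts.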

Data set [2] in a line: melting temperature; fluorescence melt of hairpins on a sequencing array, two-state fit, raised by 9.35 °C to match UV melts. The following applies: sodium 0.088 M. Put shortly: as §1

The values below come from the array DNA melting data of Ke et al. (doi:10.1101/2024.01.08.574731).

As to GCGGCGCGAAAGCTCAGC ((.(.((....)).).)), the folding enthalpy in data set [1] was -19.2 kcal/mol. Also, in data set [2], the Tm was 56.7 °C.

As for GCGGCGCGAAAGCTCTGC ((.(.((....)).).)), in data set [1], the folding enthalpy is -22.9 kcal/mol. The Tm in data set [2] was found to be 47.4 °C.

On to GCGGCGGACCGC ((((....)))), for which the folding enthalpy in data set [1] was -22.6 kcal/mol. Further, the Tm in data set [2] is 54.9 °C.

For GCGGCGGCCGC ((((...)))), in data set [1], the folding enthalpy was -22.6 kcal/mol. Besides, the Tm in data set [2] stood at 61.3 °C.

As to GCGGCGTTCCGC ((((....)))), the folding enthalpy in data set [1] is -14.8 kcal/mol. Moreover, the Tm in data set [2] was determined as 54.1 °C.

As for GCGGCTCTCCGC ((((....)))), the folding enthalpy in data set [1] is -26.3 kcal/mol. In addition, the Tm in data set [2] worked out at 55.6 °C.

In the case of GCGGCTGGAAACAGCTGC ((.((((....)))).)), the folding enthalpy in data set [1] is -39.1 kcal/mol. The Tm in data set [2] worked out at 63.6 °C.

In the case of GCGGGAACCCGC ((((....)))), the folding enthalpy in data set [1] is -26 kcal/mol. Moreover, the Tm in data set [2] turned out to be 67.8 °C.

Regarding GCGGGACCGAAAGGTCGC (((..(((....)))))), the folding enthalpy in data set [1] is -11.5 kcal/mol. The Tm in data set [2] was 56.3 °C.

On to GCGGGAGGAAACCCCCGC (((((.(....).))))), for which the folding enthalpy in data set [1] is -37.9 kcal/mol. In addition, in data set [2], the Tm was 60.2 °C.

As for GCGGGAGGAAACTCCTGC ((.((((....)))).)), the folding enthalpy in data set [1] is -39 kcal/mol. Further, in data set [2], the Tm came to 58.1 °C.

In the case of GCGGGCGAAAGCCATCGC ((((((....)))..))), the folding enthalpy in data set [1] is -21.1 kcal/mol. In data set [2], the Tm came to 52.8 °C.

For the sequence GCGGGCGAAAGCCTTCGC ((((((....)))..))), the folding enthalpy in data set [1] was -15.7 kcal/mol. Further, in data set [2], the Tm was 50.1 °C.

Turning to GCGGGCTCCGC ((((...)))), the folding enthalpy in data set [1] was -21.6 kcal/mol. In addition, the Tm in data set [2] was found to be 58.5 °C.

Regarding GCGGGGCGAAAGCCTTGC ((..(((....)))..)), the folding enthalpy in data set [1] was -18 kcal/mol. Moreover, in data set [2], the Tm was determined as 58.4 °C.

As to GCGGGGCGAAAGCGCAGC ((.(.((....)).).)), the folding enthalpy in data set [1] is -23.5 kcal/mol. Also, in data set [2], the Tm turned out to be 59.5 °C.

GCGGGGCGAAAGCTTCGC (((..((....))..))): the folding enthalpy in data set [1] is -35.3 kcal/mol. In addition, the Tm in data set [2] was 63 °C.

Regarding GCGGGGCTCCGC ((((....)))), the folding enthalpy in data set [1] is -26.7 kcal/mol. Moreover, the Tm in data set [2] came to 67.4 °C.

In the case of GCGGGGGCGAAAGCCCGC (((..(((....)))))), the folding enthalpy in data set [1] is -11.4 kcal/mol. Moreover, in data set [2], the Tm was found to be 65.1 °C.

Regarding GCGGGGGGAAACCCTCGC (((.(((....))).))), the folding enthalpy in data set [1] is -38 kcal/mol. Also, the Tm in data set [2] worked out at 61.6 °C.

For GCGGGGGGCCGC ((((....)))), the folding enthalpy in data set [1] is -13.5 kcal/mol. Besides, the Tm in data set [2] was determined as 60.7 °C.

Take GCGGGGTGCCGC ((((....)))): the folding enthalpy in data set [1] is -26.3 kcal/mol. Moreover, the Tm in data set [2] stood at 61.2 °C.

Regarding GCGGGTGCGAAAGCACGC (((..(((....)))))), in data set [1], the folding enthalpy is -10.3 kcal/mol. Further, in data set [2], the Tm turned out to be 55.7 °C.

On to GCGGTACGAAAGTACGC (((.(((....)))))), for which the folding enthalpy in data set [1] is -26.4 kcal/mol. The Tm in data set [2] came to 60.7 °C.

Take GCGGTACGCCGC ((((....)))): in data set [1], the folding enthalpy is -13.5 kcal/mol. For the same sequence, in data set [2], the Tm turned out to be 67 °C.

On to GCGGTAGGAAACTACTGC ((.((((....)))).)), for which, in data set [1], the folding enthalpy was -34.8 kcal/mol. The Tm in data set [2] came to 52.2 °C.

Consider GCGGTAGGCCGC ((((....)))), for which the folding enthalpy in data set [1] was -17.4 kcal/mol. In addition, the Tm in data set [2] worked out at 63.7 °C.

On to GCGGTAGTCCGC ((((....)))), for which the folding enthalpy in data set [1] is -21.9 kcal/mol. The Tm in data set [2] is 58.8 °C.

In the case of GCGGTATTCCGC ((((....)))), the folding enthalpy in data set [1] is -30.6 kcal/mol. In addition, the Tm in data set [2] stood at 56.4 °C.

Consider GCGGTCATCCGC ((((....)))), for which the folding enthalpy in data set [1] is -26.7 kcal/mol. The Tm in data set [2] came out at 59.3 °C.

GCGGTCCTCCGC ((((....)))): in data set [1], the folding enthalpy is -28 kcal/mol. For the same sequence, in data set [2], the Tm was 58.5 °C.

On to GCGGTCGAAAGACAACGC ((((((....)))..))), for which the folding enthalpy in data set [1] is -27.7 kcal/mol. Also, the Tm in data set [2] was 56.6 °C.
